# Source: ChEMBL document CHEMBL3872225, “Synthesis, binding assays, cytotoxic activity and docking studies of benzimidazole and benzothiophene derivatives with selective affinity for the CB2 cannabinoid receptor” (Eur J Med Chem, 2016)
# Key:
# [1] = molecular target: Cannabinoid receptor 1 (Homo sapiens, UniProt P21554); assay: Displacement of [3H]CP-55940 from human recombinant CB1 receptor expressed in HEK293 cell membranes incubated for 1.5 hrs
# Procedure, shortened: (§1)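 Membranes from HEK-293 cells overexpressing human CB1 or CB2 incubated with increasing compound concentrations and 0.5 nM [3H]CP-55,940 at 30 °C for 1.5 h. […] Selectivity index is Ki CB1/Ki CB2.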
# [2] = molecular target: Cannabinoid receptor 1 (CB1) (Homo sapiens, UniProt P21554); assay: Displacement of [3H]CP-55940 from human recombinant CB1 receptor expressed in HEK293 cell membranes at 1 uM incubated for 1.5 hrs relative to control; details: probe [3H]CP-55940
# Chain of Cannabinoid receptor 1 (CB1) (P21554 whole entry): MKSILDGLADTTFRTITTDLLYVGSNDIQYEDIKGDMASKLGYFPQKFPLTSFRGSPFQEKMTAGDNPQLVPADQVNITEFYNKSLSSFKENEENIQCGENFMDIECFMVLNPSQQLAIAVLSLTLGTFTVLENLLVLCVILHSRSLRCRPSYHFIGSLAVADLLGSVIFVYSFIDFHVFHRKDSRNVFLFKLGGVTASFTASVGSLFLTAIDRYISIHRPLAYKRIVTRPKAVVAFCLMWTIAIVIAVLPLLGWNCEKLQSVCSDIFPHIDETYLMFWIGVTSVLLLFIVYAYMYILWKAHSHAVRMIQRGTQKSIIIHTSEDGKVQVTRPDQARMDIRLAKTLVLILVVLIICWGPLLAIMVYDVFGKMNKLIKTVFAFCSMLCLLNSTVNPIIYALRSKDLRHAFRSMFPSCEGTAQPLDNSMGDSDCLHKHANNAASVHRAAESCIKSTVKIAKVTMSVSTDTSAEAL
# Procedure, shortened: (§2)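 Single-point screen on HEK-293 membranes overexpressing human CB1 or CB2. […] Compounds displacing more than 50% at 1 μM went on to full curves.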
# [3] = molecular target: T1, Cannabinoid receptor 2 (Homo sapiens, UniProt P34972); assay: Displacement of [3H]CP-55940 from human recombinant CB2 receptor expressed in HEK293 cell membranes at 1 uM incubated for 1.5 hrs relative to control; procedure, shortened: as §2
# T1 sequence (P34972 whole entry): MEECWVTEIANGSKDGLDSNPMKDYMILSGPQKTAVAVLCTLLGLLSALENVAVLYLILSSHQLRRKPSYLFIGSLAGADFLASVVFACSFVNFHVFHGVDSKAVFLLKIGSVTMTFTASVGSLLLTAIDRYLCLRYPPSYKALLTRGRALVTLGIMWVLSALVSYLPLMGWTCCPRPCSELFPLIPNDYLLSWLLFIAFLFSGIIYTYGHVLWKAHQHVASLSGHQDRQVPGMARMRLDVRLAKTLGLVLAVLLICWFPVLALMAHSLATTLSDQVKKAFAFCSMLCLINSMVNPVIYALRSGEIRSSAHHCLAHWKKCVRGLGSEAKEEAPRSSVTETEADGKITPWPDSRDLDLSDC
# [4] = molecular target: T1, Cannabinoid receptor 2; assay: Displacement of [3H]CP-55940 from human recombinant CB2 receptor expressed in HEK293 cell membranes incubated for 1.5 hrs; procedure, shortened: as §1
# [5] = species: Homo sapiens; assay: Selectivity index, ratio of Ki for displacement of [3H]CP-55940 from human recombinant CB1 receptor to Ki for displacement of [3H]CP-55940 from human recombinant CB2 receptor; procedure, shortened: as §1
# [6] = Cytotoxicity against human HeLa cells assessed as reduction in cell viability measured after 72 hrs by MTT assay; type: functional, cell-based
# Procedure, shortened: (§3)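 Cells kept in RPMI 1640 with 5% FBS, penicillin/streptomycin, 37 °C, 5% CO2. Seeded at 10,000 cells/well, then exposed to compounds at 0.001–10 μM in 5% FBS-RPMI for 72 h at 37 °C. MTT added for 4 h, formazan dissolved overnight in 10% SDS/0.1 mM HCl, absorbance read at 570 nm. […] Etoposide as positive control.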
# [7] = Cytotoxicity against resistant human HCT116 cells assessed as reduction in cell viability measured after 72 hrs by MTT assay; type: functional, cell-based; details: HCT-116, 72 h; procedure, shortened: as §3
# [8] = Cytotoxicity against African green monkey Vero cells assessed as reduction in cell viability measured after 72 hrs by MTT assay; type: toxicity, cell-based; details: Chlorocebus sabaeus (African green monkey); procedure, shortened: as §3
# [9] = Cytotoxicity against human HL60 cells assessed as reduction in cell viability measured after 72 hrs by MTT assay; type: functional, cell-based; details: HL-60, 72 h; procedure, shortened: as §3
# [10] = Cytotoxicity against human H1975-1 cells assessed as reduction in cell viability measured after 72 hrs by MTT assay; type: functional, cell-based; procedure, shortened: as §3
# Chain of Cannabinoid receptor 1 (P21554 whole entry): as the sequence (P21554 whole entry) above
Structure (SMILES),IC50 [1] [nM],Ki [1] [nM],"inhibition at 1.5 h, 1 µM [2] [%]",inhibition [3] [%],IC50 [4] [nM],Ki [4] [nM],Ratio Ki [5],IC50 [6] [nM],IC50 [7] [nM],IC50 at 72 h [8] [nM],IC50 [9] [nM],IC50 [10] [nM]
CCCCc1nc2ccccc2n1C(=O)c1cccc2ccccc12,9700,5900,> 50,> 50,1700,400,14.7,> 10000,560,4100,105,> 10000
O=C(c1cccc2ccccc12)c1csc2ccccc12,> 10000,> 10000,> 50,> 50,1100,200,> 50,> 10000,> 10000,> 10000,58,> 10000
COc1ccc(C(=O)n2c(CC(C)C)nc3ccccc32)cc1,> 10000,> 10000,> 50,> 50,> 10000,> 10000,–,> 10000,3560,> 10000,34,> 10000
CC(C)Cc1sc2ccccc2c1C(=O)c1cccc2ccccc12,1200,700,> 50,> 50,2000,500,1.4,> 10000,> 10000,> 10000,72,> 10000
Cc1c(C(=O)c2cccc3ccccc23)c2cccc3c2n1[C@H](CN1CCOCC1)CO3 [WIN-552122],–,–,–,–,–,–,–,980,920,310,7,3800
COc1ccc(C(=O)c2c(-c3ccc(OC)cc3)sc3ccccc23)cc1,1100,700,> 50,> 50,400,100,7,> 10000,> 10000,> 10000,76,> 10000
COc1ccc(-c2sc3ccccc3c2C(=O)c2cccc3ccccc23)cc1,8400,5100,> 50,> 50,1400,300,17,> 10000,> 10000,> 10000,71,> 10000
CC(C)Cc1nc2ccccc2n1C(=O)c1cccc2ccccc12,> 10000,> 10000,> 50,> 50,500,100,> 100,> 10000,2170,> 10000,94,> 10000
CCCc1sc2ccccc2c1C(=O)c1cccc2ccccc12,1000,600,> 50,> 50,4300,1000,0.6,> 10000,> 10000,> 10000,130,> 10000
CCCCCc1sc2ccccc2c1C(=O)c1cccc2ccccc12,800,500,> 50,> 50,1300,300,1.7,> 10000,> 10000,> 10000,170,> 10000
CCCc1nc2ccccc2n1C(=O)c1ccc(OC)cc1,> 10000,> 10000,> 50,> 50,7600,1900,> 5.26,> 10000,120,300,102,> 10000
CCCCCc1sc2ccccc2c1C(=O)c1ccc(OC)cc1,> 10000,> 10000,> 50,> 50,1200,300,> 33,> 10000,> 10000,> 10000,83,> 10000
CCCc1sc2ccccc2c1C(=O)c1ccc(OC)cc1,> 10000,> 10000,> 50,> 50,1200,300,> 33,> 10000,> 10000,> 10000,80,> 10000
Cc1nc2ccccc2n1C(=O)c1cccc2ccccc12,> 10000,> 10000,> 50,> 50,> 10000,> 10000,–,> 10000,> 10000,> 10000,93,> 10000
COc1ccc(C(=O)c2c(CC(C)C)sc3ccccc23)cc1,7600,4600,> 50,> 50,700,100,46,> 10000,> 10000,> 10000,66,> 10000
COc1ccc(C(=O)n2c(C(C)(C)C)nc3ccccc32)cc1,> 10000,> 10000,> 50,> 50,2400,600,> 16.7,> 10000,20,> 10000,55,> 10000
CCCc1nc2ccccc2n1C(=O)c1cccc2ccccc12,> 10000,> 10000,> 50,> 50,> 10000,> 10000,–,> 10000,2400,> 10000,100,> 10000
COc1ccc(-c2nc3ccccc3n2C(=O)c2cccc3ccccc23)cc1,8100,4900,> 50,> 50,7700,1900,2.57,> 10000,1700,> 10000,146,> 10000
CCc1sc2ccccc2c1C(=O)c1cccc2ccccc12,8400,5100,> 50,> 50,2900,700,7.28,> 10000,> 10000,> 10000,99,> 10000
COc1cc([C@@H]2c3cc4c(cc3[C@@H](O[C@@H]3O[C@@H]5CO[C@@H](C)O[C@H]5[C@H](O)[C@H]3O)[C@H]3COC(=O)[C@H]23)OCO4)cc(OC)c1O [ETOPOSIDE],–,–,–,–,–,–,–,8200,2800,1500,2100,9500
COc1ccc(C(=O)n2c(C3CCCC3)nc3ccccc32)cc1,> 10000,> 10000,> 50,> 50,2200,500,> 20,> 10000,> 10000,> 10000,76,> 10000
O=C(c1cccc2ccccc12)n1c(C2CCC2)nc2ccccc21,9700,5800,> 50,> 50,5500,1400,4.14,> 10000,> 10000,> 10000,180,> 10000
COc1ccc(C(=O)n2c(C(C)C)nc3ccccc32)cc1,> 10000,> 10000,> 50,> 50,3200,800,> 12.5,> 10000,190,> 10000,630,> 10000
COc1ccc(C(=O)n2c(C)nc3ccccc32)cc1,> 10000,> 10000,> 50,> 50,> 10000,> 10000,–,> 10000,10,1230,57,> 10000
